In ChEMBL document CHEMBL4371071, “Muscarinic agonist, (±)-quinuclidin-3-yl-(4-fluorophenethyl)(phenyl)carbamate: High affinity, but low subtype selectivity for human M1 - M5 muscarinic acetylcholine receptors” (Bioorg Med Chem Lett, 2019):

Key:
[1] = molecular target: T1, Muscarinic acetylcholine receptor M5 (Homo sapiens, UniProt P08912); experiment: Displacement of [3H]NMS from human M5 AChR expressed in CHO cell membranes after 1 to 2 hrs by liquid scintillation spectrometry method
T1 sequence (P08912 whole entry): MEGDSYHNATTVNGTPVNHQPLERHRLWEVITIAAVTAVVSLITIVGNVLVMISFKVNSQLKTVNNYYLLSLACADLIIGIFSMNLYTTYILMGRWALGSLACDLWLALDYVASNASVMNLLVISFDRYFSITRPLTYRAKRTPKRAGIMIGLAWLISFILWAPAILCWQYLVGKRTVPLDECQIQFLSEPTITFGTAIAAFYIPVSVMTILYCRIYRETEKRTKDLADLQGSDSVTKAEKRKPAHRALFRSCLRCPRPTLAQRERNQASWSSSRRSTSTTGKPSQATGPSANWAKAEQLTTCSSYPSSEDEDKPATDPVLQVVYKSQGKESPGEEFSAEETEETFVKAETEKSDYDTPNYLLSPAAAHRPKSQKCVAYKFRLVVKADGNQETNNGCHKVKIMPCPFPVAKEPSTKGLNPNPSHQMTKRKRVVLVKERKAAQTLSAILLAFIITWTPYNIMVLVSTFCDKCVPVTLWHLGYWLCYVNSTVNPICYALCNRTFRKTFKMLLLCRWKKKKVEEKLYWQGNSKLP
Method in brief: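 CHO membranes expressing human M5 (10 µg protein/well) with 0.3 nM [3H]NMS and analog (1 nM–100 µM) in 50 mM Tris-HCl pH 7.4, 2 h at 25 °C. Filtered on GF/B, counted by scintillation. IC50 converted to Ki; three independent experiments in duplicate.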

[2] = molecular target: T2, Muscarinic acetylcholine receptor M3 (Homo sapiens, UniProt P20309); experiment: Displacement of [3H]NMS from human M3 AChR expressed in CHO cell membranes after 1 to 2 hrs by liquid scintillation spectrometry method; assay type: cell-based
Target sequence in this assay (P20309 whole entry): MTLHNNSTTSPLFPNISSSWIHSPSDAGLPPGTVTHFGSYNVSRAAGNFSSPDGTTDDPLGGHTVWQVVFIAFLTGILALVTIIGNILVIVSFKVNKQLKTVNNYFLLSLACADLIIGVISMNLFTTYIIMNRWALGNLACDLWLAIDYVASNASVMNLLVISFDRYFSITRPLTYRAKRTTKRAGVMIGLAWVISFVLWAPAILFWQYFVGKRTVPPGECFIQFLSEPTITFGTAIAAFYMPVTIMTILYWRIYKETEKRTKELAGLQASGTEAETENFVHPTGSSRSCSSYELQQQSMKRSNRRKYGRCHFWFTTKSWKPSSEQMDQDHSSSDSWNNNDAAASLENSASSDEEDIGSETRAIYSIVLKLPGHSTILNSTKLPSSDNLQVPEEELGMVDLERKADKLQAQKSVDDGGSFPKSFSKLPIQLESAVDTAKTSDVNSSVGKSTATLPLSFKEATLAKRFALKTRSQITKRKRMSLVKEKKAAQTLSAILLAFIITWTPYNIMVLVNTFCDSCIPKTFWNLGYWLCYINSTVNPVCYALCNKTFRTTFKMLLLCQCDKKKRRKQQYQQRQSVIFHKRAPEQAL

[3] = molecular target: T3, Muscarinic acetylcholine receptor M1 (Homo sapiens) (UniProt P11229); settings: CHO, at 100 µM
T3 sequence (whole entry): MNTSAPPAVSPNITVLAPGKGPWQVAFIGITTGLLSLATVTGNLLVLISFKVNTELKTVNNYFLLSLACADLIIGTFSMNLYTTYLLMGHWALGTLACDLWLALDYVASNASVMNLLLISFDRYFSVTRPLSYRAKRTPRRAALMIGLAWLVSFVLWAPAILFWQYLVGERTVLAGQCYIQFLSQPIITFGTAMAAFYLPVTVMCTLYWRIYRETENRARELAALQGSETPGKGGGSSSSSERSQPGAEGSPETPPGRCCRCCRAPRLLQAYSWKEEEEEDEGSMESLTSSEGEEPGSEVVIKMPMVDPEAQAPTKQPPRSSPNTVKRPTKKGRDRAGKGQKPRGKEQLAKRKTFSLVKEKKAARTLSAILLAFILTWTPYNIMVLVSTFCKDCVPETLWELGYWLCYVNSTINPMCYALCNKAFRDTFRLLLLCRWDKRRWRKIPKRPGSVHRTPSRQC

[4] = molecular target: T4, Muscarinic acetylcholine receptor M5 (Homo sapiens) (UniProt P08912); experiment: Displacement of [3H]NMS from human M5 AChR expressed in CHO cell membranes at 100 uM after 1 to 2 hrs by liquid scintillation spectrometry method relative to control
T4 sequence (whole entry): T1 sequence (P08912 whole entry)
Method in brief: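 CHO membranes expressing human M5 (10 µg protein/well) with 0.3 nM [3H]NMS and analog (1 nM–100 µM) in 50 mM Tris-HCl pH 7.4, 2 h at 25 °C. […] Filtered on GF/B, counted by scintillation. IC50 converted to Ki; three independent experiments in duplicate.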

Homo sapiens [5] = species on record: Homo sapiens; experiment: Selectivity ratio of Ki for displacement of [3H]NMS from human M1 AChR expressed in CHO cell membranes to Ki for displacement of [3H]NMS from human M5 AChR expressed in CHO cell membranes
[6] = molecular target: T5, Muscarinic acetylcholine receptor M1 (Homo sapiens, UniProt P11229); experiment: Displacement of [3H]NMS from human M1 AChR expressed in CHO cell membranes after 1 to 2 hrs by liquid scintillation spectrometry method; assay type: cell-based
T5 sequence (P11229 whole entry): T3 sequence (whole entry)

[7] = molecular target: T2, Muscarinic acetylcholine receptor M3; settings: CHO, at 100 µM
Target sequence in this assay (P20309 whole entry, looked up): as the sequence (P20309 whole entry) above

[8] = molecular target: T6, Muscarinic acetylcholine receptor M2 (Homo sapiens) (UniProt P08172); experiment: Displacement of [3H]NMS from human M2 AChR expressed in CHO cell membranes at 100 uM after 1 to 2 hrs by liquid scintillation spectrometry method relative to control
T6 sequence (whole entry): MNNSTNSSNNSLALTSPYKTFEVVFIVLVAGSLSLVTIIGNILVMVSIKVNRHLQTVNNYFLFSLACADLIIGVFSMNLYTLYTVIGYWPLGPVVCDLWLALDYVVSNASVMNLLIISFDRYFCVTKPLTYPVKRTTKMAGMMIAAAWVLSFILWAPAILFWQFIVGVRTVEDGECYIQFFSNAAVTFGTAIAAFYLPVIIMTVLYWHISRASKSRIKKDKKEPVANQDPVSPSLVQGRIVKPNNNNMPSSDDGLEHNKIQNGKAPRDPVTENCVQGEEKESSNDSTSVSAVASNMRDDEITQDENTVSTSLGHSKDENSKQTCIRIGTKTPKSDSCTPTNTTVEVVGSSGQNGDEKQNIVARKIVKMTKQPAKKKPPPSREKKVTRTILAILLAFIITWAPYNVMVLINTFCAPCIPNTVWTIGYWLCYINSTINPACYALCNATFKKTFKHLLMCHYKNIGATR
Method in brief: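 CHO membranes expressing the human subtype (20 µg protein/well) with 0.3 nM [3H]NMS and analog (1 nM–100 µM) in 50 mM Tris-HCl pH 7.4, 2 h at 25 °C. Filtered on GF/B, washed, counted by scintillation. IC50 taken from curves to give Ki; three independent experiments in duplicate.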

[9] = molecular target: T7, Muscarinic acetylcholine receptor M2 (Homo sapiens, UniProt P08172); experiment: Displacement of [3H]NMS from human M2 AChR expressed in CHO cell membranes after 1 to 2 hrs by liquid scintillation spectrometry method
T7 sequence (P08172 whole entry): T6 sequence (whole entry)
Method in brief: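 CHO membranes expressing the human subtype (20 µg protein/well) with 0.3 nM [3H]NMS and analog (1 nM–100 µM) in 50 mM Tris-HCl pH 7.4, 2 h at 25 °C. […] Filtered on GF/B, washed, counted by scintillation. IC50 taken from curves to give Ki; three independent experiments in duplicate.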

Homo sapiens [10] = species on record: Homo sapiens; experiment: Selectivity ratio of Ki for displacement of [3H]NMS from human M2 AChR expressed in CHO cell membranes to Ki for displacement of [3H]NMS from human M3 AChR expressed in CHO cell membranes

SMILES | Ki [1] [nM] | Ki [2] [nM] | Imax [3] [%] | Imax [4] [%] | Ratio Ki (Homo sapiens [5]) | Ki [6] [nM] | Imax [7] [%] | Imax [8] [%] | Ki [9] [nM] | Ratio Ki (Homo sapiens [10])
O=C(OCCc1ccc(Cl)c(Cl)c1)N(c1ccccc1)C1CN2CCC1CC2 (stereo not drawn) | 80 | 260 | 99.9 | 98.8 | 4.5 | 370 | 99.8 |  |  | 
COc1ccc(COC(=O)N(c2ccccc2)C2CN3CCC2CC3)cc1F (stereo not drawn) | 40 | 50 | 99.5 | 96.7 | 1.5 | 70 | 100 | 98.8 | 100 | 1.8
Cc1ccc(COC(=O)N(c2ccccc2)C2CN3CCC2CC3)cc1F (stereo not drawn) | 30 | 20 | 100 | 97.4 | 1.2 | 40 | 99 | 99.7 | 30 | 1.3
COc1ccc(CCOC(=O)N(c2ccccc2)C2CN3CCC2CC3)cc1OC (stereo not drawn) | 3490 | 2760 | 90.6 | 94 | 2 | 6980 | 85.9 |  |  | 
COc1ccc(COC(=O)N(c2ccccc2)C2CN3CCC2CC3)cc1 (stereo not drawn) | 470 | 1150 | 97.9 | 97.1 | 1.5 | 710 | 95.7 |  |  | 
CN1CCCC(OC(=O)N(CCc2ccc(F)cc2)c2ccccc2)C1 (stereo not drawn) | 150 | 350 | 99.9 | 99.9 | 0.8 | 120 | 99 |  |  | 
CN1CCC(OC(=O)N(CCc2ccc(F)cc2)c2ccccc2)CC1 | 60 | 140 | 100 | 100 | 1.2 | 70 | 100 |  |  | 
COc1ccc(CCCOC(=O)N(c2ccccc2)C2CN3CCC2CC3)cc1OC (stereo not drawn) | 1610 | 1560 | 97.1 | 99 | 0.9 | 1460 | 96.3 |  |  | 
COc1ccc(CCN(C(=O)OC2C[C@H]3CC[C@H](C2)N3C)c2ccccc2)cc1OC (stereo partly drawn) | 1370 | 2800 | 95.3 | 95.9 | 1.4 | 1870 | 88.8 |  |  | 
O=C(OCCc1ccc2c(c1)OCO2)N(c1ccccc1)C1CN2CCC1CC2 (stereo not drawn) | 240 | 290 | 99.6 | 97.1 | 2.6 | 630 | 98 |  |  | 
O=C(OCCc1ccccc1)N(c1ccccc1)C1CN2CCC1CC2 (stereo not drawn) | 260 | 300 | 88.5 | 96.9 | 3 | 790 | 99.1 |  |  | 
O=C(OCCCc1ccccc1)N(c1ccccc1)C1CN2CCC1CC2 (stereo not drawn) | 260 | 550 | 99.1 | 95.7 | 3 | 780 | 98.9 |  |  | 
COc1ccc(CCN(C(=O)OC2CCN(C)CC2)c2ccccc2)cc1OC | 380 | 1280 | 99 | 96.5 | 2 | 770 | 96.6 |  |  | 
Cc1ccc(CCCOC(=O)N(c2ccccc2)C2CN3CCC2CC3)cc1F (stereo not drawn) | 130 | 130 | 100 | 99.9 | 1.5 | 200 | 100 |  |  | 
COc1ccc(CCCOC(=O)N(c2ccccc2)C2CN3CCC2CC3)cc1 (stereo not drawn) | 640 | 390 | 98.5 | 99.5 | 0.9 | 590 | 96.8 |  |  | 
COc1ccc(CCN(C(=O)OC2CCCN(C)C2)c2ccccc2)cc1OC (stereo not drawn) | 4490 | 4360 | 94.3 | 89.2 | 1 | 4300 | 85.6 |  |  | 
COc1ccc(CCN(C(=O)OC2CCCN(C)C2)c2ccccc2)cc1 (stereo not drawn) | 1050 | 1320 | 98.6 | 97.7 | 0.7 | 690 | 96.2 |  |  | 
COc1ccc(CCN(C(=O)OC2C[C@H]3CC[C@H](C2)N3C)c2ccccc2)cc1 (stereo partly drawn) | 240 | 270 | 99.7 | 97.9 | 1.5 | 350 | 98.9 |  |  | 
O=C(OCCCc1ccc(F)c(F)c1)N(c1ccccc1)C1CN2CCC1CC2 (stereo not drawn) | 100 | 220 | 100 | 99.4 | 3 | 300 | 99.5 |  |  | 
COc1ccc(CCCOC(=O)N(c2ccccc2)C2CN3CCC2CC3)cc1F (stereo not drawn) | 260 | 250 | 100 | 99.4 | 1.7 | 430 | 99.8 |  |  | 
COc1ccc(COC(=O)N(c2ccccc2)C2CN3CCC2CC3)cc1OC (stereo not drawn) | 550 | 1020 | 96.8 | 98.7 | 1.4 | 770 | 95.4 |  |  | 
COc1ccc(CCOC(=O)N(c2ccccc2)C2CN3CCC2CC3)cc1 (stereo not drawn) | 230 | 420 | 98.4 | 98.9 | 3.3 | 760 | 99.3 |  |  | 
CN1[C@@H]2CC[C@H]1C[C@@H](OC(=O)C(CO)c1ccccc1)C2 (stereo partly drawn) |  |  |  | 96.7 |  |  |  |  |  | 
COc1ccc(CCN(C(=O)OC2CCN(C)CC2)c2ccccc2)cc1 | 190 | 570 | 99.8 | 99.7 | 1.5 | 280 | 99.7 |  |  | 
